We go through 26 molecules from ChEMBL document CHEMBL4414663, “Pyrazole-4-Carboxamide (YW2065): A Therapeutic Candidate for Colorectal Cancer via Dual Activities of Wnt/β-Catenin Signaling Inhibition and AMP-Activated Protein Kinase (AMPK) Activation” (J Med Chem, 2019).

The nature of assay [1]: Inhibition of Wnt/beta-Catenin signaling (unknown origin) expressed in recombinant human Wnt-3a-induced Wnt-HEK293 cells incubated for 24 hrs by luciferase reporter gene assay. It counts as cell-based. The essentials:
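Stably transfected Wnt-HEK293 cells, 2000/well in DMEM + 10% FBS, incubated overnight at 37 °C. Compounds pin-transferred, then recombinant human Wnt-3a added (200 ng/mL stock); unstimulated control wells received medium. After 24 h at 37 °C, ONE-Glo luminescence read after 30 min at room temperature; CellTiter-Fluor viability read in parallel. IC50 reported as mean ± SD of three independent experiments.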

Assay [2] relates to SW480. As to the kind of experiment: Growth inhibition of human SW480 cells by Cell-titer-fluor reagent based assay. It counts as functional.
The subject of assay [3] is SW480. As to the kind of experiment: Growth inhibition of human SW480 cells at 50 uM by Cell-titer-fluor reagent based assay relative to control. It counts as functional. The settings on record: read-out: GI.
Assay [4] is filed under the species Homo sapiens. As to the kind of experiment: Potency index, ratio of IC50 for pyrvinium to test compound for inhibition of Wnt/beta-Catenin signaling (unknown origin) expressed in recombinant human Wnt-3a-induced Wnt-HEK293 cells incubated for 24 hrs by luciferase reporter gene assay. It counts as cell-based. (In a reporter assay the amount or activity of a reporter protein is the signal.)

Assay [5] is filed under the species Homo sapiens. The assay can be described thus: Potency index, ratio of IC50 for XAV939 to test compound for inhibition of Wnt/beta-Catenin signaling (unknown origin) expressed in recombinant human Wnt-3a-induced Wnt-HEK293 cells incubated for 24 hrs by luciferase reporter gene assay. Format: cell-based.
The species entered for assay [6] is Homo sapiens. As to the kind of experiment: Inhibition of Wnt/beta-Catenin signaling (unknown origin) expressed in recombinant human Wnt-3a-induced Wnt-HEK293 cells assessed as increase in beta-catenin degradation at 1 uM by Western blot analysis. It counts as cell-based. In general terms: In western blotting, separated proteins are transferred to a membrane and probed.

The target of assay [7] is AMP-activated protein kinase, AMPK (Homo sapiens) (UniProt P54646+O43741+P54619+Q9UGJ0+Q9Y478+Q13131+Q9UGI9). The assay can be described thus: Activation of AMPK in HEK293 cells over-expressing Axin-1 assessed as increase in AMPK phosphorylation at T172 residue at 10 uM incubated for 24 hrs by Western blot analysis. It counts as cell-based.

The source made the active and inactive calls. The calls are words filed in the database; no cut-off is given here.

The term IC50 denotes the concentration that gives 50% inhibition. Regarding `Cc1c(C(=O)Nc2ccc3ccccc3n2)cnn1-c1c(F)cccc1F`, the IC50 in assay [1] worked out at 1.6 nM.

In the case of `Cc1c(C(=O)Nc2ccc3ccccc3n2)cnn1-c1ccc(F)cc1F`, the half-inhibitory concentration (IC50) in assay [1] came to 16 nM.

`O=C(Nc1ccc2ccccc2n1)c1cnn(-c2ccccc2)c1Cl`: the IC50 in assay [1] was 29 nM.

Usually GI50 stands for the concentration giving 50% growth inhibition. A high value points to less potent growth inhibition. For the molecule `Cc1ccc(C)c(-n2ncc(C(=O)Nc3ccc4ccccc4n3)c2C)c1`, the GI50 in assay [2] came out at 24.6 µM. The IC50 in assay [1] was 14 nM. The inhibition of growth at 50 µM in assay [3] was greater than 50%.

In the case of `CCc1ccccc1-n1ncc(C(=O)Nc2cc3ccccc3cn2)c1C`, in assay [1], the IC50 is greater than 1000 nM.

For `Oc1nc(-c2ccc(C(F)(F)F)cc2)nc2c1CSCC2`, in assay [2], the GI50 is greater than 50 µM. Also, the IC50 in assay [1] worked out at 450 nM.

In the case of `CCc1ccccc1-n1ncc(C(=O)Nc2cccc(C)n2)c1C`, the IC50 in assay [1] came to 380 nM.

Consider `Cc1cccnc1-n1ncc(C(=O)Nc2ccc3ccccc3n2)c1C`, for which, in assay [1], the 50% inhibitory concentration (IC50) came out at 2.2 nM.

In the case of `CCc1ccccc1-n1nc(C(=O)Nc2ccc3ccccc3n2)cc1C`, the IC50 in assay [1] was found to be 67 nM.

Regarding `Cc1cc(C(=O)Nc2ccc3ccccc3n2)nn1-c1ccccc1`, in assay [1], the IC50 turned out to be 637 nM.

Take `Cc1c(C(=O)Nc2ccc3ccccc3n2)cnn1-c1ccccc1`: in assay [2], it took 23.9 µM to inhibit growth by half (GI50). The IC50 in assay [1] was found to be 2.2 nM. Besides, the Ratio IC50 in assay [4] was greater than 300; in assay [5], greater than 200. Further, the inhibition of growth at 50 µM in assay [3] is greater than 50%.

Take `CCc1ccccc1-n1ncc(C(=O)Nc2ccc3ccccc3n2)c1C`: in assay [2], growth was halved (GI50) at 9.7 µM. Moreover, in assay [1], the IC50 was 1.2 nM. Also, the inhibition of growth at 50 µM in assay [3] is greater than 50%.

Regarding `CCc1c(C(=O)Nc2ccc3ccccc3n2)cnn1-c1ccccc1`, the IC50 in assay [1] amounted to 1.7 nM.

Turning to `CC(C)c1c(C(=O)Nc2ccc3ccccc3n2)cnn1-c1ccccc1`, in assay [2], it took 17.3 µM to inhibit growth by half (GI50). Moreover, the IC50 in assay [1] amounted to 15 nM. In addition, in assay [3], the inhibition of growth at 50 µM was greater than 50%.

On to `O=C(Nc1ccc2ccccc2n1)c1nn(-c2ccccc2)c2c1CCC2`, for which, in assay [1], the IC50 was 140 nM.

Consider `O=C(Nc1ccc2ccccc2n1)c1cnn(-c2ccccc2)c1Br`, for which the 50% inhibitory concentration (IC50) in assay [1] was 3.7 nM.

On to `CN(C)c1c(C(=O)Nc2ccc3ccccc3n2)cnn1-c1ccccc1`, for which the IC50 in assay [1] stood at 6 nM.

`Cc1cccc(C)c1-n1ncc(C(=O)Nc2ccc3ccccc3n2)c1C` came in with a concentration for 50% growth inhibition (GI50) in assay [2] of 7.2 µM. Moreover, the IC50 in assay [1] stood at 26 nM. Also, the inhibition of growth at 50 µM in assay [3] is greater than 50%.

As for `O=C(Nc1ccc2ccccc2n1)c1nn(-c2ccccc2)c2c1CCCC2`, the half-maximal inhibitory concentration (IC50) in assay [1] was found to be 260 nM.

Take `CCc1ccccc1-n1ncc(C(=O)Nc2ccc3ccccc3c2)c1C`: the concentration for half-maximal inhibition (IC50) in assay [1] is greater than 1000 nM.

Take `Cc1ccccc1-n1nc(C(=O)Nc2ccc3ccccc3n2)cc1C`: the IC50 in assay [1] is 250 nM.

On to `Cc1c(C(=O)Nc2ccc3ccccc3n2)cnn1-c1c(F)cccc1Br`, for which halving of growth in assay [2] (GI50) required 3.9 µM. In addition, the IC50 in assay [1] amounted to 3.2 nM. Also, the inhibition of growth at 50 µM in assay [3] is greater than 50%.

In the case of `Cc1cc(/C=C/c2ccc3cc(N(C)C)ccc3[n+]2C)c(C)n1-c1ccccc1` [PYRVINIUM], in assay [6], the inhibition result is “Active”. The 50% growth inhibitory concentration (GI50) in assay [2] was determined as 3.7 µM. Moreover, the half-inhibitory concentration (IC50) in assay [1] was found to be 750 nM.

With `Cc1ccccc1-n1nnc(C(=O)Nc2ccc3ccccc3n2)c1C`, in assay [6], the inhibition result was “Active”. Also, in assay [7], the outcome was Active.

`Cc1c(C(=O)Nc2ccc3ccccc3n2)cnn1-c1cccc(Cl)c1F` gave a GI50 in assay [2] of 9 µM. In addition, the IC50 in assay [1] came to 14 nM. Also, the inhibition of growth at 50 µM in assay [3] is greater than 50%.

Molecule `Cc1c(C(=O)Nc2ccc3ccccc3n2)cnn1-c1ccccc1F` showed a GI50 in assay [2] of 33.3 µM. The concentration for half-maximal inhibition (IC50) in assay [1] worked out at 0.92 nM. Further, the inhibition of growth at 50 µM in assay [3] is greater than 50%.
